Published values of several laboratories.
Protocols differ between the studies behind these lines.

SMILES | target | read-out | action | method | notes | quantity | result
c1cncc(-c2cccc(Nc3nccc(NC4CCCCC4)n3)c2)c1 | Tyrosine-protein kinase JAK2, JH1 (JAK2, Homo sapiens, UniProt O60674) | binding |  | competition with immobilised ligand |  | Kd | 260 nM
COc1ccc2c(Oc3ccc4c(C(=O)Nc5ccccc5N)cccc4c3)ccnc2c1 | Tyrosine-protein kinase JAK2 (JAK2, Homo sapiens, UniProt O60674) | enzyme activity | inhibitor |  |  | IC50 | > 500 nM
Nc1ccn([C@@H]2O[C@H](COP(=O)(O)OP(=O)(O)OP(=O)(O)O)[C@@H](O)[C@H]2O)c(=O)n1 | virB (Shigella flexneri, UniProt P0A247) | binding |  | ITC |  | Kd | 9300 nM
CCOc1cc(-c2nncn2C)ccc1Nc1ncc2cc(C)nc(NCC(C)(C)C)c2n1 | Mitogen-activated protein kinase 9 (MAPK9, Homo sapiens, UniProt P45984) | binding |  | competition with immobilised ligand |  | Kd | 74 nM
CC1(C)[C@@H](O)CC[C@]2(C)[C@H]3C(=O)C=C4[C@@H]5C[C@@](C)(C(=O)O)CC[C@]5(C)CC[C@@]4(C)[C@]3(C)CC[C@@H]12 | Peroxiredoxin-2 (PRDX2, Homo sapiens, UniProt P32119) | binding |  | SPR |  | Kd | 30000 nM
CC(C)C[C@H](NC(=O)[C@H](Cc1ccccc1)NC(=O)[C@H](Cc1ccc(O)cc1)NC(=O)CNC(=O)[C@H](CCCNC(=N)N)NC(=O)[C@H](CO)NC(=O)[C@H](CCC(N)=O)NC(=O)[C@H](CO)NC(=O)[C@H](C)NC(=O)[C@H](Cc1ccccc1)NC(=O)[C@@H]1CCCN1C(=O)[C@H](CO)NC(=O)[C@H](CCC(N)=O)NC(=O)[C@H](Cc1ccccc1)NC(=O)[C@H](CCC(=O)O)NC(=O)[C@H](CCC(=O)O)NC(=O)[C@H](CC(=O)O)NC(=O)[C@@H](NC(=O)[C@H](CCCNC(=N)N)NC(=O)[C@@H](N)Cc1ccccc1)C(C)C)C(=O)N[C@@H](Cc1ccccc1)C(=O)N[C@@H](CCCNC(=N)N)C(=O)N1CCC[C@H]1C(=O)N[C@@H](CCCNC(=N)N)C(=O)N[C@@H](CC(N)=O)C(N)=O | Neuromedin-U receptor 1 (NMUR1, Homo sapiens, UniProt Q9HB89) | inositol phosphate | agonist |  |  | EC50 | 0.123 nM
Cc1cnc(-c2ccc(-c3ccc(NC(=O)Nc4c(F)cc(F)cc4F)cc3F)c3c2C(=O)NC3)[nH]1 | Tyrosine-protein kinase Lck (LCK, Homo sapiens, UniProt P06239) | binding |  | competition with immobilised ligand |  | Kd | 11 nM
C[S+](CC[C@H](N)C(=O)O)C[C@H]1O[C@@H](n2cnc3c(N)ncnc32)[C@H](O)[C@@H]1O (stereo partly drawn) | tRNA (guanine-N(1)-)-methyltransferase (trmD, Escherichia coli, UniProt P0A873) | binding |  | fluorescence |  | Kd | 1400 nM
C[C@@]12CCC(=O)N1c1cc(Nc3ncc(Cl)c(-c4cccc(-c5ccccc5)c4)n3)cnc1OC2 | Phosphatidylinositol 5-phosphate 4-kinase type-2 gamma (PIP4K2C, Homo sapiens, UniProt Q8TBX8) | binding |  |  |  | Kd | 0.45 nM
CC(=O)CC(c1ccccc1)c1c(O)c2ccccc2oc1=O (stereo not drawn) | Vitamin K epoxide reductase complex subunit 1-like protein 1 (Homo sapiens, UniProt Q8N0U8) | enzyme activity | inhibitor | fluorescence |  | Ki | 95 nM
ON=Cc1ccc(-c2ccc(O)c(F)c2)c(Cl)c1O | Estrogen receptor beta (ESR2, Homo sapiens, UniProt Q92731) | reporter gene | agonist | luciferase |  | EC50 | 72 nM
Cc1cc2nc3c(=O)[nH]c(=O)nc-3n(C[C@H](O)[C@H](O)[C@H](O)COP(=O)(O)OP(=O)(O)OC[C@H]3O[C@@H](n4cnc5c(N)ncnc54)[C@H](O)[C@@H]3O)c2cc1C | RNA-binding protein Musashi homolog 2 (MSI2, Homo sapiens, UniProt Q96DH6) | binding |  |  | lysate | Kd | 59 nM
